Laboratory results: article PMC7385434 (Science Advances, 2020)

Tests used:
MDA-MB-231 tumor = experiment: In vivo and ex vivo fluorescence imaging of tumor accumulation and retention; parameters: species or system mouse; conditions: 200 μM, n = 3
In short: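 MDA-MB-231-bearing BALB/c nude mice received test nanoparticles (200 μl, 200 μM) i.v.; peptide-only NPs and PBS served as controls. Whole-body fluorescence (ex 500 nm, em 520 nm) was imaged at 4, 12, 24, 48 and 72 h. At 72 h, heart, liver, spleen, lung, kidney and tumor were excised for ex vivo fluorescence imaging. Groups had three to four mice.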

tumor growth = conditions: sunitinib at a dose of 8.75 mg/kg; cited from earlier work
[1] = Safety: body weight and H&E of normal tissues during therapy; type: in vivo, mouse
In short: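 MDA-MB-231-bearing mice were randomized into three groups of three to four. They received test nanoparticles i.v. (200 μl, 200 μM; 2.4 mg/kg) every other day, with peptide-only NPs and PBS as controls. Body weight and tumor volume were recorded every other day. Normal tissues were fixed overnight in 4% paraformaldehyde/PBS, paraffin-embedded, sectioned, H&E-stained and examined by light microscopy.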

[2] = Safety for blood circulation: platelet activity, thrombin, platelet numbers; type: in vivo, mouse; conditions: tumor-bearing mice, i.v. 200 μl, 200 μM, up to 5 days
In short: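 Tumor-bearing mice received test nanoparticles (200 μl, 200 μM) i.v. Blood was drawn into 3.8% sodium citrate at 0, 1, 4, 24 and 120 h. Platelet-rich plasma was obtained by mixing blood with an equal volume of 2% paraformaldehyde in PBS for 30 min, then centrifuging at 1000 rpm for 10 min. P-selectin was measured by flow cytometry after 30 min with FITC anti-P-selectin mAb. Thrombin was measured by ELISA; platelet counts by flow cytometry.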

HUVECs = experiment: CCK-8 cytotoxicity assay, HUVECs; type: cell-based, human; conditions: CCK-8, 24 hours, 10-80 μM, n = 4
MCF-7 cells = experiment: CCK-8 cytotoxicity assay, MCF-7 cells; type: cell-based, human; conditions: CCK-8, 24 hours, 10-80 μM, n = 4
[3] = Particle size and morphology by TEM and DLS; type: physicochemical
In short: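 Nanoparticles were formed by quick injection of a 4.0 mM DMSO peptide stock into water (0.5:99.5 v/v), giving 20 μM. They were incubated with CD105 (0.25 μg/ml) for 0, 4 and 8 h, with BSA or no protein as controls. TEM: drops sat on copper mesh 15 min, were blotted, stained 15 min with uranyl acetate, water-washed, air-dried and imaged at 200 kV. DLS was run at 0 and 8 h.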

[4] = test system: MDA-MB-231 xenografted tumor; experiment: Blood oxygen saturation; type: in vivo, mouse; conditions: 4 hours after i.v. injection, 200 μl, 200 μM; n = 30 slices
In short: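 MDA-MB-231 tumor-bearing BALB/c mice were anesthetized with isoflurane in a glass box. Test nanoparticles (200 μl, 200 μM) were given i.v.; peptide-only NPs and PBS (200 μl) served as controls. Multispectral optoacoustic tomography read Hb at 715 nm and HbO2 at 850 nm before and 4 h after injection. 3D maps were built from 30 2D slices at 0.1 mm steps. Data are means ± SD; unpaired two-tailed t test.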

[5] = in vivo fluorescence at 4, 12, 24, 48, 72 hours after i.v. 200 μl

In the case of BP-AHKHVHHVPVRL [BA NPs], the “tumor fluorescence at 72 hours” value (MDA-MB-231 tumor; in vivo fluorescence after i.v. 200 μl) is reported as “almost disappeared”.
In the case of `CCN(CC)CCNC(=O)c1c(C)[nH]c(/C=C2\C(=O)Nc3ccc(F)cc32)c1C` [sunitinib], the tumor growth inhibition (tumor growth) is given as 32%.
In the case of BP-FFVLK-AHKHVHHVPVRL [pNPs], the “acute systemic toxicity by body weight” value ([1]; i.v. 200 μM, 200 μl every other day, body weight every other day) is reported as “did not induce acute systematic toxicity”, the “cell necrosis in other (non-tumor) tissues, H&E” value ([1]; tissues harvested 15 d after treatment) is reported as “not observed” and the “change in plasma thrombin generation” value ([2]; ELISA) is reported as “did not induce obvious changes”. The “change in circulating platelet numbers” value ([2]; flow cytometry) was “did not induce obvious changes”, the “change in platelet activity (P-selectin-positive platelets)” value ([2]; flow cytometry) was “did not induce obvious changes” and the “concentration showing good biocompatibility (cell viability)” value (HUVECs) was “below 50 μM”. The “concentration showing good biocompatibility (cell viability)” value (MCF-7 cells) was “below 50 μM”, the “size during incubation with CD105 (TEM)” value ([3]; 20 μM with CD105 0.25 μg/ml in water, pNPs at start, apNFs at 4 hours) was 30.6 ± 7.1 nm and the “size by DLS before incubation with CD105” value ([3]; 20 μM, 0 hours, multidisperse after CD105 incubation 8 hours) was 31.6 nm. The “diameter (TEM and DLS)” value ([3]; 20 μM, H2O:DMSO = 99.5:0.5 v/v, freshly prepared) was 23.1 ± 5.8 nm, the “stability of nanoparticles in water” value ([3]; 20 μM, water with 0.5% DMSO, without CD105, 0 and 8 h, CD, FT-IR, TEM) was “stable” and the “diameter after incubation with BSA in place of CD105” value ([3]; bovine serum albumin replacing CD105, remained particulate) was 29.5 ± 5.3 nm. The “decrease in sO2 in tumors compared with before injection” value [4] was 33.8%, the “persistence of fluorescence in tumor” value (MDA-MB-231 tumor; [5]) was 72 h and the “time up to which artificial clots continuously accumulated in tumor” value (MDA-MB-231 tumor; [5]) was 24 h.
